These results are taken from ChEMBL document CHEMBL5032534, “COUPY Coumarins as Novel Mitochondria-Targeted Photodynamic Therapy Anticancer Agents” (J Med Chem, 2021).

Calls of active or inactive are those of the source. No cut-off for these calls is given here.

Series [1] relates to HeLa. Briefly: Induction of ROS generation in human HeLa cells assessed as increase in intracellular ROS level at 5 uM incubated for 1 hr in dark followed by irradiation with visible light for 1 hr under hypoxic condition by DCFH-DA staining based flow cytometric analysis. Type of series: functional, cell-based. To be noted: time 2.0 hrs. The essentials: (§1)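 HeLa cells were seeded at 2 × 10^4/well for 24 h under 21% or 2% O2. They were co-treated with 5 μM compound plus a scavenger, which stayed present throughout: NAC 5 mM, NaN3 5 mM, mannitol 50 mM, tiron 5 mM, sodium pyruvate 10 mM or Trolox 0.1 mM. Cells were held 1 h dark, then 1 h under visible light, stained 30 min with 10 μM DCFH-DA, trypsinized and analysed by flow cytometry. At least two independent experiments, n = 3.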
On the technique in general: A flow cytometer gives signals particle by particle.

Series [2] relates to HeLa. As to the kind of experiment: Induction of ROS generation in human HeLa cells at 5 uM incubated for 1 hr in dark followed by irradiation with visible light for 1 hr under hypoxic condition in presence of Trolox by DCFH-DA staining based flow cytometric analysis. Type of series: functional, cell-based. To be noted: time 2.0 hrs. The essentials: as §1
Series [3] concerns HeLa. Briefly: Induction of ROS generation in human HeLa cells at 5 uM incubated for 1 hr in dark followed by irradiation with visible light for 1 hr under normoxic condition in presence of 5 mM NAC by DCFH-DA staining based flow cytometric analysis. Type of series: functional, cell-based. To be noted: time 2.0 hrs. The essentials:
as §1

For series [4], the system named is HeLa. As to the kind of experiment: Induction of apoptosis in human HeLa cells assessed as increase in early apoptotic cells at 5 uM preincubated for 30 mins in dark followed by irradiation for 1 hr and measured after 24 hrs by Annexin V-FITC/ Propidium iodide staining based flow cytometry analysis. In kind it is functional, cell-based. To be noted: time 25.5 hrs. The essentials:
(§2)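 HeLa cells were seeded at 1.5 × 10^5/well overnight and treated for 0.5 h, with or without 1 h visible-light irradiation, followed by 24 h recovery. Cells were trypsinized, resuspended in binding buffer, labelled with FITC-Annexin V and propidium iodide for 15 min at room temperature in the dark, and analysed by flow cytometry. Cisplatin (30 μM) served as positive control.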

Series [5] is described as follows: Drug uptake in nucleolus of human HeLa cells assessed as drug accumulation at 0.5 uM measured after 30 mins by confocal microscopic analysis. In kind it is ADME, subcellular. To be noted: 0.5 h. The essentials:
(§3)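 HeLa cells in high-glucose DMEM with 10% fetal calf serum were seeded on glass-bottom dishes for 24 h, then loaded with compound for 30 min at 37 °C. They were washed three times with DPBS and kept in phenol-red-free low-glucose DMEM. Live cells were imaged by confocal microscopy at 37 °C with 5% CO2, excited at 561 nm, with emission collected from 570 to 670 nm.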

For series [6], the system named is HeLa. As to the kind of experiment: Induction of superoxide anion generation in human HeLa cells assessed as increase in DHE fluorescence at 5 uM incubated for 1 hr in dark followed by irradiation with visible light for 1 hr under hypoxic condition in presence of tiron by DHE staining based flow cytometric analysis. To be noted: time 2.0 hrs.
Series [7] relates to HeLa. As to the kind of experiment: Effect on cell cycle distribution in human HeLa cells at 5 uM incubated for 30 mins in dark by RNase/propidium iodide staining based FACS analysis. Type of series: functional. In short, it runs like this: (§4)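 HeLa cells were seeded at 1.5 × 10^5/well and treated for 0.5 h, with or without 1 h visible-light irradiation, followed by 24 h recovery. Cells were fixed in ice-cold 70% ethanol for 1 h and stained with PI (40 μg/mL) plus RNase (1 μg/mL) for 30 min at 310 K. Analysis was by flow cytometry in the FL2-A channel. At least two independent experiments, n = 3.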

The test system of series [8] is HeLa. Briefly: Induction of mitochondrial membrane potential loss in human HeLa cells at 5 uM measured after 24 hrs by JC-1 dye-based flow cytometric analysis. Type of series: functional, cell-based. In short, it runs like this:
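HeLa cells were seeded at 1.5 × 10^5 in 12-well plates for 24 h and treated for 24 h. Vehicle control held 0.4% DMSO and antimycin A (50 μM) served as positive control. Cells were stained with JC-1 (1 μM, 20 min) and analysed by flow cytometry (10^4 events; ex 488 nm; green 530 nm and red 585 nm channels). At least two independent experiments.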

Series [9] deals with HeLa. As to the kind of experiment: Induction of ROS generation in human HeLa cells at 5 uM incubated for 1 hr in dark followed by irradiation with visible light for 1 hr under normoxic condition in presence of Trolox by DCFH-DA staining based flow cytometric analysis. Type of series: functional, cell-based. To be noted: time 2.0 hrs. In short, it runs like this:
as §1

In series [10] the test system is HeLa. As to the kind of experiment: Induction of ROS generation in human HeLa cells at 5 uM incubated for 1 hr in dark followed by irradiation with visible light for 1 hr under hypoxic condition in presence of 5 mM NAC by DCFH-DA staining based flow cytometric analysis. In kind it is functional, cell-based. To be noted: time 2.0 hrs. In short, it runs like this:
as §1

Series [11] can be described thus: Drug uptake in mitochondria of human HeLa cells assessed as drug accumulation at 0.5 uM measured after 30 mins by confocal microscopic analysis. To be noted: 0.5 h. In kind it is ADME. In short, it runs like this:
as §3

Series [12] concerns HeLa. Briefly: Induction of autophagy in human HeLa cells […] pretreated with wortmannin for 1 hr followed by irradiation schedule for 1 hr by MDC staining based confocal microscopic analysis. In kind it is functional.
Series [13] can be described thus: Induction of singlet oxygen generation in air-saturated DCM solution assessed as reduction in 1,3-diphenylisobenzofuran absorption irradiated with 505 nanometer green light by DPBF-based assay. Type of series: functional.
Series [14] concerns HeLa. Briefly: Induction of ROS generation in human HeLa cells at 5 uM incubated for 1 hr in dark followed by irradiation with visible light for 1 hr under hypoxic condition in presence of NaPyr by DCFH-DA staining based flow cytometric analysis. To be noted: time 2.0 hrs. In kind it is functional, cell-based. In short, it runs like this: as §1
In series [15] the test system is HeLa. As to the kind of experiment: Induction of autophagy in human HeLa cells assessed as increase in MDC-positive autophagic vesicles at 5 uM preincubated for 30 mins followed by light irradiation for 1 hr and further incubated for 6 hrs in drug-free medium by MDC staining based confocal microscopic analysis. To be noted: time 1.5 hrs. In kind it is functional, cell-based. The essentials: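 HeLa cells were seeded at 1.5 × 10^4 cells/cm2 in chamber slides and given 0.5 h compound incubation, then 1 h visible-light irradiation. Medium was replaced for a 6 h recovery. Cells were stained with monodansylcadaverine (0.05 mM in PBS, 10 min, 310 K) and imaged by confocal microscopy (ex 405 nm). Vacuoles were counted in at least 10 cells from two experiments. Controls were starvation in EBSS for 2 h and resveratrol 50 μM for 2 h.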

In series [16] the test system is HeLa. As to the kind of experiment: Effect on cell cycle distribution in human HeLa cells assessed as reduction in G1 phase population at 5 uM preincubated for 30 mins in dark followed by light irradiation for 1 hr by RNase/propidium iodide staining based FACS analysis. Type of series: functional. To be noted: time 1.5 hrs. In short, it runs like this:
as §4

Series [17] concerns HeLa. As to the kind of experiment: Induction of apoptosis in human HeLa cells assessed as increase in necrotic cells at 5 uM incubated for 30 mins in dark measured after 24 hrs by Annexin V-FITC/ Propidium iodide staining based flow cytometry analysis. Type of series: functional, cell-based. To be noted: time 24.5 hrs. The essentials:
as §2

The nature of series [18]: Drug uptake in human HeLa cells at 0.5 uM incubated for 30 mins by confocal microscopic analysis. To be noted: 0.5 h. Type of series: ADME, cell-based. The essentials: as §3
For series [19], the system named is HeLa. Briefly: Induction of ROS generation in human HeLa cells at 5 uM incubated for 1 hr in dark followed by irradiation with visible light for 1 hr under hypoxic condition in presence of NaN3 by DCFH-DA staining based flow cytometric analysis. In kind it is functional, cell-based. To be noted: time 2.0 hrs. The essentials:
as §1

Series [20] is described as follows: Drug uptake in mitochondria of human HeLa cells assessed as drug accumulation at 5 uM measured after 30 mins by confocal microscopic analysis. In kind it is ADME. To be noted: 0.5 h. In short, it runs like this:
as §3

A short description of series [21]: Drug uptake in human HeLa cells at 5 uM incubated for 30 mins by confocal microscopic analysis. Type of series: ADME, cell-based. To be noted: 0.5 h. The essentials:
as §3

Series [22] can be described thus: Drug uptake in nucleolus of human HeLa cells assessed as drug accumulation at 5 uM measured after 30 mins by confocal microscopic analysis. To be noted: 0.5 h. Type of series: ADME, subcellular. The essentials:
as §3

For the molecule `CCN(CC)c1ccc2c(c1)O/C(=C(/C#N)c1cc[n+](C)cc1)C=C2C`, the outcome with HeLa [1], in the series on HeLa [3], with HeLa [7], with HeLa [8], with HeLa [9] and with HeLa [10] was inactive. The result in the series with HeLa [12] was inactive. In addition, the outcome (with HeLa [2]; with HeLa [4]; with HeLa [6]; in series [13]; in the series with HeLa [14]; in the series with HeLa [15]) was Active. In addition, the result with HeLa [16], in the series on HeLa [17] and in the series on HeLa [19] was Active. Besides, the Drug uptake result in series [5], in [11] and in series [18] was “Active” throughout.

Consider `CCN(CC)c1ccc2c(c1)O/C(=C(/C#N)c1ccncc1)C=C2C`, for which the Drug uptake result in series [20] is recorded as “Not Active”; in series [21], “Active”; in series [22], “Active”.
